The record followed here is ChEMBL document CHEMBL3414437, “Synthesis of CDDO-amino acid-nitric oxide donor trihybrids as potential antitumor agents against both drug-sensitive and drug-resistant colon cancer” (J Med Chem, 2015).

The test system of data set [1] is Mus musculus. The data set can be described thus: Toxicity in nude BALB/c mouse xenografted with FU-resistant human HCT8 cells assessed as abnormal size changes in liver at 17.8 to 35.7 umol/kg administered as via oral gavage daily for 21 days. Format: organism-based, HCT-8. The following applies: in vivo, 504 h. In outline: (§1)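 Male BALB/c nude mice aged 6-8 weeks, implanted s.c. in the right flank with HCT-8/5-FU cells (2 × 10^6). Once tumors reached 180-200 mm3 (days 9-11), randomized to daily gavage for 21 days in cremophor-EL/DMSO/PBS (1:1:8), 0.2 mL. At the end, liver, kidney, lung and heart checked for size, colour and weight. n = 8 per group.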
In general terms: Xenograft models place foreign cells or tissue in a host animal.

In data set [2] the target is RAC-alpha serine/threonine-protein kinase (Homo sapiens) (UniProt P31749). The data set can be described thus: Inhibition of AKT protein phosphorylation in human HCT8 cells at 0.25 to 1 uM incubated for 24 hrs by Western blotting method. Format: cell-based. The settings on record: HCT-8. In outline: (§2)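 Cells (1 x 10^6) grown 24 h in 6 cm dishes, then exposed in duplicate for 24 h to 0.25, 0.5 or 1 µM compound, with or without PTIO. Lysates (20 µg/lane) were run on 7.5% SDS-PAGE, blotted to PVDF and blocked in 5% milk. HRP secondaries with ECL detection; bands quantified by densitometry against β-actin or GAPDH. Three separate experiments, mean ± SD.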
A general note: Immunoblotting shows a protein as a band on a membrane.

The test system of data set [3] is HCT-8. As to the kind of experiment: Inhibition of BCRP protein expression in FU-resistant human HCT8 cells at 1 uM in presence of NO scavenger carboxy-PTIO incubated for 24 hrs by Western blotting method. The format is functional, cell-based. In outline: as §2
The test system of data set [4] is HCT-8. As to the kind of experiment: Induction of nitric oxide release in 5-FU resistant human HCT8 cells at 150 uM incubated for 150 mins after 150 mins of pre-treatment with 0.75 uM to 192 uM pepT1 substrate Gly-Sar by Griess assay. The format is functional, cell-based. In outline:
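Cells pretreated with Gly-Sar (0.75–192 µM, nine levels) for 150 min, then given compound at 150 µM for 150 min. Intracellular nitrite in lysates measured with Griess reagent (10 min, 37 °C, 540 nm) against a sodium nitrite standard curve. Mean ± SD of three experiments.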

A short description of data set [5]: (§3) Antiproliferative activity against human HCT8 cells assessed as inhibition of cell proliferation at 1 uM after 72 hrs by MTT assay. The format is functional. The settings on record: HCT-8, 72 h, read-out: GI. In outline: (§4)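 Cells grown in DMEM with 10% FBS and exposed to compound at 1 µM for 72 h. Proliferation measured by MTT at 570 nm and expressed as % inhibition versus untreated cells. Mean ± SD of three independent experiments.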
For orientation: Tetrazolium assays rely on reduction of a dye to a coloured formazan, in cell work by metabolically active cells.

Data set [6] concerns HCT-8. As to the kind of experiment: Inhibition of MRP1 protein expression in FU-resistant human HCT8 cells at 1 uM in presence of NO scavenger carboxy-PTIO incubated for 24 hrs by Western blotting method. Format: functional, cell-based. In outline: as §2
Data set [7] concerns Mus musculus. The data set can be described thus: Toxicity in nude BALB/c mouse xenografted with FU-resistant human HCT8 cells assessed as abnormal weight changes in lung at 17.8 to 35.7 umol/kg administered as via oral gavage daily for 21 days. The format is organism-based, HCT-8. The settings on record: in vivo, 504 h. An outline of the steps: (§5)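 Male BALB/c nude mice, 6-8 weeks old, inoculated s.c. in right flank with HCT-8/5-FU cells (2 × 10^6/mouse). Once tumors reached 180-200 mm3 (9-11 days post-implantation), mice were randomized and dosed by gavage daily for 21 consecutive days in cremophor-EL/DMSO/PBS (1:1:8) (vehicle alone 0.2 mL). Body weights recorded on day 1 and day 21. Organ size, color and weights were inspected for liver, kidney, lung and heart. n = 8 per group; mean ± SD.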

Data set [8] relates to HCT-8. As to the kind of experiment: Inhibition of ERK protein phosphorylation in FU-resistant human HCT8 cells at 0.25 to 1 uM incubated for 24 hrs by Western blotting method. The format is cell-based. In outline:
as §2

A short description of data set [9]: (§6) Antiproliferative activity against 5-FU resistant human HCT8 cells assessed as inhibition of cell proliferation at 1 uM after 72 hrs by MTT assay. The settings on record: HCT-8, 72 h, read-out: GI. Format: functional. In outline:
as §4

In data set [10] the test system is HCT-8. As to the kind of experiment: Induction of nitric oxide release in human HCT8 cells at 100 uM incubated for 150 mins by Griess assay. Format: functional, cell-based. In outline: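 Cells (1 × 10^6/well) treated in triplicate with compound at 100 µM for 150 min. Lysates mixed with Griess reagent for 10 min at 37 °C and read at 540 nm. Nitrite quantified from a sodium nitrite standard curve; 0.4% DMSO-treated cells served as background. Mean ± SD of three experiments.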

For data set [11], the system named is HCT-8. As to the kind of experiment: Inhibition of P-gp protein expression in FU-resistant human HCT8 cells at 0.25 to 1 uM incubated for 24 hrs by Western blotting method. Format: functional, cell-based. In outline: as §2
Data set [12] has as its system Mus musculus. As to the kind of experiment: Toxicity in nude BALB/c mouse xenografted with FU-resistant human HCT8 cells assessed as abnormal size changes in heart at 17.8 to 35.7 umol/kg administered as via oral gavage daily for 21 days. Format: organism-based, HCT-8. The following applies: in vivo, 504 h. In outline:
as §1

The subject of data set [13] is Mus musculus. The data set can be described thus: Toxicity in nude BALB/c mouse xenografted with FU-resistant human HCT8 cells assessed as abnormal color changes in lung at 17.8 to 35.7 umol/kg administered as via oral gavage daily for 21 days. The settings on record: in vivo, 504 h. The format is organism-based, HCT-8. In outline: as §1
Data set [14] has as its target T1, Multidrug resistance-associated protein 1 (Homo sapiens, UniProt P33527). The data set can be described thus: Induction of nitrosylation of MRP1 protein in FU-resistant human HCT8 cells at 0.25 to 1 uM incubated for 24 hrs by Western blotting method. The following applies: hct-8, 24 h. The format is cell-based. An outline of the steps:
(§7)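 HCT-8/5-FU cells (1 × 10^6) treated in duplicate for 24 h with 0.25, 0.5 or 1 µM test compound or 1 µM reference, with or without PTIO. Lysates immunoprecipitated overnight at 4 °C with anti-nitrotyrosine antibody on protein G beads. Eluates blotted with specific anti-Pgp, anti-MRP1 or anti-BCRP antibodies and quantified by densitometry. Mean ± SD of three experiments.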

For data set [15], the system named is HCT-8. The data set can be described thus: Inhibition of BCRP protein expression in FU-resistant human HCT8 cells at 0.25 to 1 uM incubated for 24 hrs by Western blotting method. The format is functional, cell-based. An outline of the steps:
as §2

Data set [16] relates to Mus musculus. The data set can be described thus: Toxicity in ICR mouse assessed as abnormality in eating behavior at 0.60 x 10^3 to 2.38 x 10^3 umol/kg administered as single dose via oral gavage measured up to 14 days post treatment. The format is organism-based. The settings on record: in vivo, 336 h. An outline of the steps:
(§8)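 Adult ICR mice of either sex were randomised and given a single oral gavage dose of 500, 1000, 1500 or 2000 mg/kg in cremophor-EL/DMSO/PBS (1:1:8). Survival, behaviour, water and food intake, body weight and activity were monitored for up to 14 days. Body weights were taken on days 0, 7 and 14.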

Data set [17] concerns Mus musculus. As to the kind of experiment: Toxicity in ICR mouse assessed as general activity changes at 0.60 x 10^3 to 2.38 x 10^3 umol/kg administered as single dose via oral gavage measured up to 14 days post treatment. Format: organism-based. The following applies: in vivo, 336 h. An outline of the steps:
as §8

The subject of data set [18] is HCT-8. The data set can be described thus: Inhibition of HIF-1alpha protein expression in human HCT8 cells at 1 uM incubated for 24 hrs by Western blotting method. Format: functional, cell-based. An outline of the steps:
as §2

Data set [19] concerns the target T1, Multidrug resistance-associated protein 1. As to the kind of experiment: Induction of nitrosylation of MRP1 protein in FU-resistant human HCT8 cells at 1 uM incubated for 24 hrs by Western blotting method. Format: cell-based. The settings on record: hct-8, 24 h. An outline of the steps: as §7
Data set [20] deals with HCT-8. Described as §3. The format is functional. In outline: as §4
The test system of data set [21] is Mus musculus. The data set can be described thus: Toxicity in nude BALB/c mouse xenografted with FU-resistant human HCT8 cells assessed as abnormal weight changes in liver at 59.4 umol/kg administered as via oral gavage daily for 21 days. The format is organism-based, HCT-8. The settings on record: in vivo, 504 h. In outline:
as §5

For data set [22], the system named is Mus musculus. The data set can be described thus: Toxicity in nude BALB/c mouse xenografted with FU-resistant human HCT8 cells assessed as abnormal size changes in kidney at 59.4 umol/kg administered as via oral gavage daily for 21 days. Format: organism-based, HCT-8. The following applies: in vivo, 504 h. In outline: as §1
Data set [23] relates to HCT-8. The data set is described as §6. The format is functional. In outline: as §4

Calls of active or inactive are those of the source. The rule behind the calls is not given here. A value given as a limit tells only on which side of the number the result lay.

T1 sequence (P33527 whole entry): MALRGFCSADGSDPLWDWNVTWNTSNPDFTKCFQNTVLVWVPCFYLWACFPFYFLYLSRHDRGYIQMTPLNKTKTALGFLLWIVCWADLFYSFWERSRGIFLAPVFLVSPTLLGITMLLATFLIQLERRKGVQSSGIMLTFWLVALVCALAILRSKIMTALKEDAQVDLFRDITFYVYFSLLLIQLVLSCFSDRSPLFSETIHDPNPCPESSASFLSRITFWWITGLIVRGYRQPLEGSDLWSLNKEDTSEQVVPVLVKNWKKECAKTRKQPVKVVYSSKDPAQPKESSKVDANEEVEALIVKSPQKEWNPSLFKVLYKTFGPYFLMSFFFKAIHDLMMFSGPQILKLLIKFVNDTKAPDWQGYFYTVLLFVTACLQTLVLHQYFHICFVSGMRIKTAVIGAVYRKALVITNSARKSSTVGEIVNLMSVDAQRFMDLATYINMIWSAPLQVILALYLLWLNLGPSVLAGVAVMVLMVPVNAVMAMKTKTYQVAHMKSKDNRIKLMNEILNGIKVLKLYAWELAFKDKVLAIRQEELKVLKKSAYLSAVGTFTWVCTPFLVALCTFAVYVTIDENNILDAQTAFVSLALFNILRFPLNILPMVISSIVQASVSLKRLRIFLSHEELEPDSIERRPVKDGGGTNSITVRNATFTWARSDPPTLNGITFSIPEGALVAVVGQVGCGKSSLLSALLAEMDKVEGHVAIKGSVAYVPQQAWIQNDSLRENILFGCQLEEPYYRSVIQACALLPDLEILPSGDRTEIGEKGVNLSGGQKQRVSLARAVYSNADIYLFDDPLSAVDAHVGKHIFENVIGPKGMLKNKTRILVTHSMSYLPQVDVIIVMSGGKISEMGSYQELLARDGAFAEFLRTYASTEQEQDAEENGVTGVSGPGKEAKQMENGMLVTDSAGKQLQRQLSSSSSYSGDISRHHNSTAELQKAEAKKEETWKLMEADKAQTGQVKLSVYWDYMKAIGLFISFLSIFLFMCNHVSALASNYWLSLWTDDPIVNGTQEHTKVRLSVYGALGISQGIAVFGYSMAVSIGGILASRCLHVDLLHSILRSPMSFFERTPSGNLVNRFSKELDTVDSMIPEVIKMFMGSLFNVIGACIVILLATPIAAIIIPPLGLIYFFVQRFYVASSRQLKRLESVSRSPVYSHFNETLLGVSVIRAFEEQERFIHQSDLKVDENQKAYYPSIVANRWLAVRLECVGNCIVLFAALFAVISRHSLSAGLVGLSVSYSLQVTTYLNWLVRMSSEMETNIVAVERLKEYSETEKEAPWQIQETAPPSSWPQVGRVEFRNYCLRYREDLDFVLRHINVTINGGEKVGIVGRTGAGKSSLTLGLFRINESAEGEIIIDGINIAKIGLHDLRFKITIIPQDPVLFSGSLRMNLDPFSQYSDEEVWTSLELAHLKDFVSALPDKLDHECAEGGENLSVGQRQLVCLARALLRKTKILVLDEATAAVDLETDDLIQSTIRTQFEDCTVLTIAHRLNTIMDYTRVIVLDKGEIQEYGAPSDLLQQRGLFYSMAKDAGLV
Chain of RAC-alpha serine/threonine-protein kinase (Homo sapiens) (P31749 whole entry): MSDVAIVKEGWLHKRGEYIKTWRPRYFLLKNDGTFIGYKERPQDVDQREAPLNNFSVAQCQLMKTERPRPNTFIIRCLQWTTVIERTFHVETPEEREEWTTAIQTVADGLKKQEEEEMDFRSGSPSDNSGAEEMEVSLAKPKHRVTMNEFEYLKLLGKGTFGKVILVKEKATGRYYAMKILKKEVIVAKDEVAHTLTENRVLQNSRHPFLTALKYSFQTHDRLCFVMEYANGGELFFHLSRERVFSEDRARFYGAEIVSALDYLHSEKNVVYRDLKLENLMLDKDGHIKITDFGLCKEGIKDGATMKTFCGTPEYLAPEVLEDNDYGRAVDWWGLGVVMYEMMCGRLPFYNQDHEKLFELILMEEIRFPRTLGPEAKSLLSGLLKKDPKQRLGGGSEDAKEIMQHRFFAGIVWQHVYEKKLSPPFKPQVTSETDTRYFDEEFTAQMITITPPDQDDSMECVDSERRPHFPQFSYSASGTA

In the case of `CC1(C)CC[C@]2(C(=O)NCC(=O)OCC#CCOc3no[n+]([O-])c3S(=O)(=O)c3ccccc3)CC[C@]3(C)[C@H](C(=O)C=C4[C@@]5(C)C=C(C#N)C(=O)C(C)(C)[C@@H]5CC[C@]43C)[C@@H]2C1`, the Activity entry is on record as “Non-toxic” with Mus musculus [1]; “Non-toxic” in the data set with Mus musculus [7]; “Non-toxic” in the data set with Mus musculus [12]; “Non-toxic” in the data set on Mus musculus [13]; “Dose-dependent effect” in data set [14]; “Non-toxic” in the data set on Mus musculus [16]. The Activity result in the data set with Mus musculus [17] is listed as “Non-toxic”. Besides, the inhibition entry (in [2]; in the data set on HCT-8 [8]; in the data set with HCT-8 [11]; in the data set with HCT-8 [15]) was “Dose-dependent effect” throughout. The inhibition result with HCT-8 [3] and with HCT-8 [6] was “inactive” in each case. Further, the outcome with HCT-8 [4] was inactive. For the same compound, the inhibition of growth at 1 µM in [5] and in [9] was > 90% each time. In the data set on HCT-8 [10], the outcome was Active.

As for `COC(=O)[C@]12CCC(C)(C)C[C@H]1[C@H]1C(=O)C=C3[C@@]4(C)C=C(C#N)C(=O)C(C)(C)[C@@H]4CC[C@@]3(C)[C@]1(C)CC2` [BARDOXOLONE METHYL], the inhibition entry in the data set with HCT-8 [18] is “Active”. Also, the Activity result in [19] is reported as “Not Active”; with Mus musculus [21] it was “Non-toxic”; with Mus musculus [22], “Non-toxic”. Also, the “growth inhibition (GI)” value in the data set with HCT-8 [20] and with HCT-8 [23] was “Active” in each case.
